Measurements from ChEMBL document CHEMBL3112586, “Synthesis of neolignans as microtubule stabilisers” (Bioorg Med Chem, 2014).
Active and inactive are the calls of the source. The rule behind the calls is not given here.

Key:
MCF7 [1] = assay: Cytotoxicity against human MCF7 cells after 48 hrs by MTT assay; assay type: functional, cell-based; conditions: MCF7, 48 h
How it was run: (§1)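 Cells in DMEM, 10% FBS, 37 °C, 5% CO2, plated and incubated 24 h; compounds diluted in phenol-red-free DMEM with 0.5% FBS, vehicle control; after exposure, MTT (5 mg/mL stock) added 3 h, formazan dissolved in DMSO, absorbance 570 nm; IC50 derived; podophyllotoxin and tamoxifen positive controls.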

Mus musculus [2] = assay: Toxicity in Swiss albino mouse assessed as change in triglyceride level at 1000 mg/kg, po (reference value: 121.45 +/- 24.02 mg/dL); assay type: organism-based; set-up: dose 1000 mg/kg, route oral; conditions: in vivo
Mus musculus [3] = assay: Toxicity in Swiss albino mouse assessed as change in SGOT level at 50 mg/kg, po (reference value: 25.27 +/- 1.32 U/L); assay type: organism-based; set-up: dose 50 mg/kg, route oral; conditions: in vivo
Mus musculus [4] = assay: Toxicity in Swiss albino mouse assessed as change in lymphocyte count at 5 to 1000 mg/kg, po relative to control; assay type: organism-based; set-up: dose 5-1000 mg/kg, route oral; conditions: in vivo
Mus musculus [5] = assay: Toxicity in Swiss albino mouse assessed as absolute heart weight at 5 to 1000 mg/kg, po relative to control; assay type: organism-based; set-up: dose 5-1000 mg/kg, route oral; conditions: in vivo
Mus musculus [6] = assay: Toxicity in Swiss albino mouse assessed as absolute brain weight at 5 to 1000 mg/kg, po relative to control; assay type: organism-based; set-up: dose 5-1000 mg/kg, route oral; conditions: in vivo
Mus musculus [7] = assay: Toxicity in Swiss albino mouse assessed as morbidity at 5 to 1000 mg/kg, po; assay type: organism-based; set-up: dose 5-1000 mg/kg, route oral; conditions: in vivo
How it was run: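 Swiss albino mice (3 male, 3 female per group, 20-25 g) were given one oral dose of 5, 50, 300 or 1000 mg/kg in DMSO/0.7% carboxymethyl cellulose, or vehicle. Mortality and signs of ill health were checked hourly on the dosing day, then daily for 7 days. Checks covered skin, mucous membranes, eyes, secretions, lachrymation, pilo-erection, respiration, gait, posture and response to handling.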

Mus musculus [8] = assay: Toxicity in Swiss albino mouse assessed as change in SGPT level at 5 mg/kg, po (reference value: 12.28 +/- 3.73 U/L); assay type: organism-based; set-up: dose 5 mg/kg, route oral; conditions: in vivo
Mus musculus [9] = assay: Toxicity in Swiss albino mouse assessed as absolute liver weight at 5 to 1000 mg/kg, po relative to control; assay type: organism-based; set-up: dose 5-1000 mg/kg, route oral; conditions: in vivo
Mus musculus [10] = assay: Toxicity in Swiss albino mouse assessed as change in RBC count at 50 mg/kg, po (reference value: 5.43 +/- 0.27 million/mm'3); assay type: organism-based; set-up: dose 50 mg/kg, route oral; conditions: in vivo
Mus musculus [11] = assay: Toxicity in Swiss albino mouse assessed as change in albumin level at 50 mg/kg, po (reference value: 3.35 +/- 0.51 g/dL); assay type: organism-based; set-up: dose 50 mg/kg, route oral; conditions: in vivo
Mus musculus [12] = assay: Toxicity in Swiss albino mouse assessed as change in ALKP level at 1000 mg/kg, po (reference value: 218.67 +/- 12.43 U/L); assay type: organism-based; set-up: dose 1000 mg/kg, route oral; conditions: in vivo
Mus musculus [13] = assay: Toxicity in Swiss albino mouse assessed as change in serum protein level at 5 mg/kg, po (reference value: 1.11 +/- 0.14 mg/ml); assay type: organism-based; set-up: dose 5 mg/kg, route oral; conditions: in vivo
Mus musculus [14] = assay: Toxicity in Swiss albino mouse assessed as change in triglyceride level at 50 mg/kg, po (reference value: 121.45 +/- 24.02 mg/dL); assay type: organism-based; set-up: dose 50 mg/kg, route oral; conditions: in vivo
MCF7 [15] = assay: Cell cycle arrest in human MCF7 cells assessed as increase in sub-diploid population after 24 hrs by propidium iodide staining-based FACS analysis; assay type: functional
How it was run: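 MCF-7 in DMEM, 10% FBS, 37 °C, 5% CO2; treated 24 h, harvested, washed cold PBS, resuspended 2 × 10⁶ cells/ml, fixed absolute ethanol, RNase A treated, propidium iodide (50 µg/mL) 30 min room temperature; DNA content by flow cytometry; phase distribution versus untreated control.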

Mus musculus [16] = assay: Toxicity in Swiss albino mouse assessed as relative heart weight at 5 to 1000 mg/kg, po relative to control; assay type: organism-based; set-up: dose 5-1000 mg/kg, route oral; conditions: in vivo
How it was run: (§2)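 One oral dose (5–1000 mg/kg; DMSO then 0.7% carboxymethyl cellulose vehicle; controls vehicle-only) was given to groups of 6 mice (3 male, 3 female). On day 7 the animals were sacrificed and necropsied for gross pathology. Absolute and relative weights of vital organs were recorded and compared with control.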

Mus musculus [17] = assay: Toxicity in Swiss albino mouse assessed as change in cholesterol level at 50 mg/kg, po (reference value: 81.64 +/- 4.26 mg/dL); assay type: organism-based; set-up: dose 50 mg/kg, route oral; conditions: in vivo
Mus musculus [18] = assay: Toxicity in Swiss albino mouse assessed as change in RBC count at 300 mg/kg, po (reference value: 5.43 +/- 0.27 million/mm'3); assay type: organism-based; set-up: dose 300 mg/kg, route oral; conditions: in vivo
Mus musculus [19] = assay: Toxicity in Swiss albino mouse assessed as change in serum protein level at 300 mg/kg, po (reference value: 1.11 +/- 0.14 mg/ml); assay type: organism-based; set-up: dose 300 mg/kg, route oral; conditions: in vivo
Mus musculus [20] = assay: Toxicity in Swiss albino mouse assessed as change in creatinine level at 5 mg/kg, po (reference value: 0.63 +/- 0.18 mg/dL); assay type: organism-based; set-up: dose 5 mg/kg, route oral; conditions: in vivo
Mus musculus [21] = assay: Toxicity in Swiss albino mouse assessed as change in body weight at 50 mg/kg, po (reference value: 24.5 +/- 0.76 g); assay type: organism-based; set-up: dose 50 mg/kg, route oral; conditions: in vivo
Mus musculus [22] = assay: Toxicity in Swiss albino mouse assessed as change in creatinine level at 50 mg/kg, po (reference value: 0.63 +/- 0.18 mg/dL); assay type: organism-based; set-up: dose 50 mg/kg, route oral; conditions: in vivo
Mus musculus [23] = assay: Toxicity in Swiss albino mouse assessed as change in body weight at 1000 mg/kg, po (reference value: 24.5 +/- 0.76 g); assay type: organism-based; set-up: dose 1000 mg/kg, route oral; conditions: in vivo
Mus musculus [24] = assay: Toxicity in Swiss albino mouse assessed as absolute spleen weight at 5 to 1000 mg/kg, po relative to control; assay type: organism-based; set-up: dose 5-1000 mg/kg, route oral; conditions: in vivo
Mus musculus [25] = assay: Toxicity in Swiss albino mouse assessed as relative brain weight at 5 to 1000 mg/kg, po relative to control; assay type: organism-based; set-up: dose 5-1000 mg/kg, route oral; conditions: in vivo; how it was run: as §2
MDA-MB-231 = assay: Cell cycle arrest in human MDA-MB-231 cells assessed as increase in sub-diploid population after 24 hrs by propidium iodide staining-based FACS analysis; assay type: functional
How it was run: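 MDA-MB-231 grown in DMEM with 10% FBS at 37 °C, 5% CO2; 24 h treatment, then cold-PBS wash, 2 × 10⁶ cells/ml, absolute-ethanol fixation, RNase A, propidium iodide 50 µg/mL for 30 min at room temperature; flow cytometric DNA content, sub-diploid fraction scored.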

Mus musculus [26] = assay: Toxicity in Swiss albino mouse assessed as relative spleen weight at 5 to 1000 mg/kg, po relative to control; assay type: organism-based; set-up: dose 5-1000 mg/kg, route oral; conditions: in vivo; how it was run: as §2
Mus musculus [27] = assay: Toxicity in Swiss albino mouse assessed as change in ALKP level at 5 mg/kg, po (reference value: 218.67 +/- 12.43 U/L); assay type: organism-based; set-up: dose 5 mg/kg, route oral; conditions: in vivo
MCF7 [28] = assay: Induction of microtubule polymerization in human MCF7 cells assessed as actin-tubulin cytoskeleton stabilization at 10 to 40 uM by confocal microscopy; assay type: cell-based
How it was run: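 MCF-7 cells treated, immunostained for actin and tubulin, and examined by confocal microscopy; paclitaxel-treated cells as positive control.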

Mus musculus [29] = assay: Toxicity in Swiss albino mouse assessed as relative kidney weight at 5 to 1000 mg/kg, po relative to control; assay type: organism-based; set-up: dose 5-1000 mg/kg, route oral; conditions: in vivo; how it was run: as §2
MCF7 [30] = assay: Cytotoxicity against human MCF7 cells after 72 hrs by MTT assay; assay type: functional, cell-based; conditions: MCF7, 72 h; how it was run: as §1
Mus musculus [31] = assay: Toxicity in Swiss albino mouse assessed as change in body weight at 300 mg/kg, po (reference value: 24.5 +/- 0.76 g); assay type: organism-based; set-up: dose 300 mg/kg, route oral; conditions: in vivo
HEK293 = assay: Cytotoxicity against human HEK293 cells after 24 hrs by MTT assay; assay type: cell-based; conditions: HEK293, 24 h; how it was run: as §1

## CCOC(=O)/C=C/c1ccc(O)c(/C(=C/c2ccc(O)cc2)C(=O)OCC)c1
MCF7 [1]
  IC50: 9.29 µM
Mus musculus [2]
  Activity: 156.83 mg/dL
Mus musculus [3]
  Activity: 34.34 U/L
Mus musculus [4]
  Activity: Non-toxic
Mus musculus [5]
  Activity: Non-toxic
Mus musculus [6]
  Activity: Non-toxic
Mus musculus [7]
  Activity: Non-toxic
Mus musculus [8]
  Activity: 13.15 U/L
Mus musculus [9]
  Activity: Non-toxic
Mus musculus [10]
  Activity: 5.58 million/mm3
Mus musculus [11]
  Activity: 2.76 g/dL
Mus musculus [12]
  Activity: 143.89 U/L
Mus musculus [13]
  Activity: 0.88 mg/mL
Mus musculus [14]
  Activity: 147.23 mg/dL
MCF7 [15]
  Activity: Dose-dependent effect
Mus musculus [16]
  Activity: Non-toxic
Mus musculus [17]
  Activity: 58.62 mg/dL
Mus musculus [18]
  Activity: 5.11 million/mm3
Mus musculus [19]
  Activity: 0.92 mg/mL
Mus musculus [20]
  Activity: 1.05 mg/dL
Mus musculus [21]
  Activity: 24.83 g
Mus musculus [22]
  Activity: 1.45 mg/dL
Mus musculus [23]
  Activity: 26.5 g
Mus musculus [24]
  Activity: Non-toxic
Mus musculus [25]
  Activity: Non-toxic
MDA-MB-231
  Activity: Dose-dependent effect
Mus musculus [26]
  Activity: Non-toxic
Mus musculus [27]
  Activity: 227.47 U/L
MCF7 [28]
  Activity: inactive
Mus musculus [29]
  Activity: Non-toxic
MCF7 [30]
  IC50: 3.27 µM
Mus musculus [31]
  Activity: 25 g
HEK293
  IC50: 12 µM
